Assays:
Histamine H1 receptor = Histamine H1 receptor (Cavia porcellus, UniProt P31389); experiment: Displacement of [3H]mepyramine from histamine H1 receptor in guinea pig cerebellum membranes; format: cell membranes, Membrane
Procedure, shortened: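 Guinea pig cerebellum membranes (160 µg/mL) incubated with 0.7 nM [3H]-mepyramine at 30 °C for 30 min, 0.5 mL final volume, ended by filtration. Nonspecific binding with 10 µM promethazine. At least six concentrations in duplicate; IC50 by nonlinear regression. Compound stocks 10^-2 M in DMSO, diluted in 50% DMSO.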

[1] = biological target: T1, Adrenergic receptor alpha-1 (Rattus norvegicus, UniProt P15823+P23944+P43140); experiment: Displacement of [3H]prazosin from adrenergic alpha-1 receptor in rat brain membranes; format: cell membranes
T1 sequence (P15823 whole entry): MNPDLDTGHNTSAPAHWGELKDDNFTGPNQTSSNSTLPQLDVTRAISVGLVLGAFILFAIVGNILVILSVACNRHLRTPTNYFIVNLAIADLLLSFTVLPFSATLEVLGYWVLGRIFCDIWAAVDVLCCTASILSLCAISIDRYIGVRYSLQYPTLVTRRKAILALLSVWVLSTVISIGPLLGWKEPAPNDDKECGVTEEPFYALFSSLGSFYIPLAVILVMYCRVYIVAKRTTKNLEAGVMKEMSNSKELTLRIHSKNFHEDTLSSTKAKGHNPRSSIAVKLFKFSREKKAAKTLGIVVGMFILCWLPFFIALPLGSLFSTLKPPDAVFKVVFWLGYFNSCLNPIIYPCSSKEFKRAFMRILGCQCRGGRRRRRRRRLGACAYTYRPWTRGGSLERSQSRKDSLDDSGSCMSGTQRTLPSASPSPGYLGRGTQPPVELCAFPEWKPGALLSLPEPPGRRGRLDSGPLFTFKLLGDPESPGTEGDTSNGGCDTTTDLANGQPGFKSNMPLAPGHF
T1 sequence (P23944 whole entry): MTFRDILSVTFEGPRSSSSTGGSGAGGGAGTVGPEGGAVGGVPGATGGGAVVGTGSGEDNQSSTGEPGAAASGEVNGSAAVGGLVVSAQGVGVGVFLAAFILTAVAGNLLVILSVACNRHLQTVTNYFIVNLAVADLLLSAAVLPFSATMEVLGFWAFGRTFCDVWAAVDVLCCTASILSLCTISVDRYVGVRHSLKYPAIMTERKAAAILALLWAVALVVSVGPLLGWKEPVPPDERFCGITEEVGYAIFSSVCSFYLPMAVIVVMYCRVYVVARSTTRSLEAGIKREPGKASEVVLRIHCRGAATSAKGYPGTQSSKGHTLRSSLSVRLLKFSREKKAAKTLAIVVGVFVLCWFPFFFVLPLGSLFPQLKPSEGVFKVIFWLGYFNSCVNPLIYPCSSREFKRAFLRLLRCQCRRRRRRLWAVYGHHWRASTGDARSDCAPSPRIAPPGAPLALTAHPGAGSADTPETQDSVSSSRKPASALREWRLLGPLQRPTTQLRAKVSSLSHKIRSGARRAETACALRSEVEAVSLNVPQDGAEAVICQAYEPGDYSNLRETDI
T1 sequence (P43140 whole entry): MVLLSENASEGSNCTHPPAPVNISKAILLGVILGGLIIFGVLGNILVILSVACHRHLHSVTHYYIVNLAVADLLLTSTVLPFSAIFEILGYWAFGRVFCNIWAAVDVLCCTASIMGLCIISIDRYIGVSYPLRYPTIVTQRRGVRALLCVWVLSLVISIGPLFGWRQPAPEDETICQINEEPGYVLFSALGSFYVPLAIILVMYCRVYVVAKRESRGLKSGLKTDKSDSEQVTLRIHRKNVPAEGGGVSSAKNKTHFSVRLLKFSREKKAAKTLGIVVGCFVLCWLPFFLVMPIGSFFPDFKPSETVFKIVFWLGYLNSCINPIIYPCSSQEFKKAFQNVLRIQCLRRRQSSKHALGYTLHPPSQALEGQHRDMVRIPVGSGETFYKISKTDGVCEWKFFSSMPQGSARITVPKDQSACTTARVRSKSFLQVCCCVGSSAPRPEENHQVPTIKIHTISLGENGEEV
Procedure, shortened: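 Rat brain membranes (340 µg protein/mL) with 0.25 nM [3H]-prazosin in 50 mM Tris-HCl pH 7.7, room temperature, 60 min, filtration. Nonspecific binding with 100 µM prazosin. Several concentrations run in duplicate; IC50 by nonlinear regression.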

Rattus norvegicus [2] = experiment: Inhibition of increase in histamine-induced cutaneous vascular permeability in orally dosed Wistar rat model after 4 hrs; format: functional; conditions: po
Procedure, shortened: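 Fasted male rats (150-175 g; n=5 per condition) dosed orally in 0.5% methylcellulose/0.1% Tween 80. At 4 h, under light ether, received four intradermal injections of 5 µg histamine, then 0.5% Evans Blue iv. Killed 1 h later. Papule area from maximum and minimum diameters (ellipse); inhibition of papule area; ED50 (mg/kg, po).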

Rattus norvegicus [3] = experiment: Inhibition of increase in histamine-induced cutaneous vascular permeability in orally dosed Wistar rat model after 8 hrs; format: functional; conditions: po
Procedure, shortened: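 Male Wistar rats (150-175 g), fasted, dosed orally in 0.5% methylcellulose/0.1% Tween 80 (10 mL/kg), n=5. At 1 or 8 h after dosing, four intradermal injections of 5 µg histamine were given, plus iv 0.5% Evans Blue. Papule area (ellipse) measured 1 h later. ED50 in mg/kg po.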

Histamine H1 receptor, sequence (P31389 whole entry): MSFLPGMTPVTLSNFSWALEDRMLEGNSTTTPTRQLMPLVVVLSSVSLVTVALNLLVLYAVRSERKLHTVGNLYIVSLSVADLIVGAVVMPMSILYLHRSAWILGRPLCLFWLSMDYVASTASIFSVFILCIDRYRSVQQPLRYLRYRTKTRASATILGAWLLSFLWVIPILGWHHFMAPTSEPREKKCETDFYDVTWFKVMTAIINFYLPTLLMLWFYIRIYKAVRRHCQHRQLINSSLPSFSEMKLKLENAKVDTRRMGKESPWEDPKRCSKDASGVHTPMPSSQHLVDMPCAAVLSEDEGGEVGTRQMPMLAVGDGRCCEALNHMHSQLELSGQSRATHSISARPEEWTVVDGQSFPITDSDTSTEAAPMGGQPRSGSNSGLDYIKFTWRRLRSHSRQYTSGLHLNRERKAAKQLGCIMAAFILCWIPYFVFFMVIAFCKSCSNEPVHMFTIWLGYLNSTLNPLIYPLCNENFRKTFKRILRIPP

SMILES | IC50 (Histamine H1 receptor) | IC50 [1] | ED50 (Rattus norvegicus [2]) | ED50 (Rattus norvegicus [3])
O=C(O)c1ccccc1OCCN1CCC(c2cn(Cc3ccc(Cl)s3)c3cc(F)ccc23)CC1 | 0.028 µM (antagonist) | > 10 µM | 1 mg/kg | –
CCOCCn1cc(C2CCN(CCOc3ccccc3C(=O)O)CC2)c2cccc(C)c21 | 0.5 µM (antagonist) | 7.6 µM | – | –
O=C(O)c1ccccc1OCCN1CCC(c2cn(CCc3ccccn3)c3ccccc23)CC1 | 0.57 µM (antagonist) | > 10 µM | – | –
CCOCCn1cc(C2CCN(CCOc3ccsc3C(=O)O)CC2)c2ccccc21 | 0.1 µM (antagonist) | < 10 µM | – | –
O=C(O)c1ccccc1OCCN1CCC(c2cn(Cc3ccco3)c3cc(F)ccc23)CC1 | 0.037 µM (antagonist) | > 10 µM | 0.32 mg/kg | 2.2 mg/kg (antagonist)
CCOCCn1cc(C2CCN(Cc3ccccc3C(=O)O)CC2)c2ccccc21 | 0.33 µM (antagonist) | > 10 µM | 3 mg/kg | –
CCOCCn1cc(C2CCN(CCOc3ccccc3C(=O)O)CC2)c2cc(Br)ccc21 | 0.15 µM (antagonist) | 3.6 µM | – | –
CCOCCn1cc(C2CCN(Cc3ccc(OC)c(C(=O)O)c3)CC2)c2ccccc21 | – | – | 0.02 mg/kg | –
O=C(O)c1ccccc1OCCN1CCC(c2cn(CC3CC3)c3cc(F)ccc23)CC1 | – | > 10 µM | 0.11 mg/kg | 0.5 mg/kg (antagonist)
CCOCCn1cc(C2CCN(CCOc3c(Br)cc(Br)cc3C(=O)O)CC2)c2ccccc21 | 0.225 µM (antagonist) | 6.9 µM | – | –
O=C(O)c1ccccc1OCCN1CCC(c2cn(Cc3ccco3)c3ccccc23)CC1 | – | > 10 µM | 3 mg/kg | –
O=C(O)c1ccccc1OCCN1CCC(c2cn(CCC3COCCO3)c3ccccc23)CC1 (configuration not stated) | 0.39 µM (antagonist) | 6.2 µM | 3 mg/kg | –
O=C(O)c1ccccc1OCCN1CCC(c2cn(Cc3ccc(Cl)s3)c3ccccc23)CC1 | – | – | 3 mg/kg | –
CCOCCn1cc(C2CCN(CCOc3cccc(C(=O)O)c3)CC2)c2ccccc21 | – | 2 µM | – | –
CCOCCn1cc(C2CCN(CCOc3cccc(F)c3C(=O)O)CC2)c2ccccc21 | 0.5 µM (antagonist) | 10 µM | – | –
O=C(O)c1cccc(CN2CCC(c3cn(Cc4ccco4)c4ccccc34)CC2)c1 | 0.087 µM (antagonist) | > 10 µM | 1 mg/kg | –
O=C(O)c1cccc(CN2CCC(c3cn(Cc4cccs4)c4ccccc34)CC2)c1 | – | > 10 µM | 3 mg/kg | –
CCOCCn1cc(C2CCN(CCOc3cc(OC)ccc3C(=O)O)CC2)c2ccccc21 | 0.034 µM (antagonist) | – | 0.17 mg/kg | –

SMILES | IC50 (Histamine H1 receptor) | IC50 [1] | ED50 (Rattus norvegicus [2]) | ED50 (Rattus norvegicus [3])
CCOCCn1cc(C2CCN(CCOc3ccccc3C(=O)O)CC2)c2cc(F)ccc21 | 0.1 µM (antagonist) | 10 µM | – | –
CCOCCn1cc(C2CCN(Cc3cccc(C(=O)O)c3)CC2)c2cc(OC)ccc21 | 0.5 µM (antagonist) | > 10 µM | > 3 mg/kg | –
CCOCCn1cc(C2CCN(CCOc3ccccc3C(=O)O)CC2)c2ccc(C(F)(F)F)cc21 | > 0.5 µM | 6.9 µM | – | –
COCCn1cc(C2CCN(CCOc3ccccc3C(=O)O)CC2)c2ccccc21 | – | > 10 µM | 1.1 mg/kg | –
CCOCCn1cc(C2CCN(Cc3cccc(OCC(=O)O)c3)CC2)c2ccccc21 | 0.13 µM (antagonist) | > 10 µM | 3 mg/kg | –
CCOCCn1cc(C2CCN(Cc3cc(C(=O)O)ccc3Br)CC2)c2ccccc21 | 0.345 µM (antagonist) | > 10 µM | 3 mg/kg | –
CCOCCn1cc(C2CCN(Cc3ccc(OCC(=O)O)cc3)CC2)c2ccccc21 | 0.322 µM (antagonist) | > 10 µM | > 3 mg/kg | –
CCOCCn1cc(C2CCN(CCOc3ccccc3C(=O)O)CC2)c2ccc(F)cc21 | 0.076 µM (antagonist) | 10 µM | – | –
CCOCCn1cc(C2CCN(CCOc3ccc(C(C)=O)cc3C(=O)O)CC2)c2ccccc21 | 0.219 µM (antagonist) | > 10 µM | – | –
O=C(O)c1ccccc1OCCN1CCC(c2cn(Cc3cccs3)c3ccccc23)CC1 | 0.098 µM (antagonist) | 3.7 µM | – | –
COCCn1cc(C2CCN(Cc3cccc(C(=O)O)c3)CC2)c2ccc(F)cc21 | 0.15 µM (antagonist) | > 10 µM | 1 mg/kg | –
CCOCCn1cc(C2CCN(Cc3cccc(C(=O)O)c3)CC2)c2ccccc21 | 0.218 µM (antagonist) | – | 0.011 mg/kg | –
CCOCCn1cc(C2CCN(CCOc3ccc(C(=O)O)cc3)CC2)c2ccccc21 | – | 3 µM | – | –
C=CCn1cc(C2CCN(CCOc3ccccc3C(=O)O)CC2)c2ccccc21 | – | > 10 µM | 3 mg/kg | –
O=C(O)c1cccc(CN2CCC(c3cn(Cc4ccc(Cl)s4)c4ccccc34)CC2)c1 | 0.103 µM (antagonist) | – | > 3 mg/kg | –
CCOCCn1cc(C2CCN(CCOc3ccc(C)cc3C(=O)O)CC2)c2ccccc21 | 0.221 µM (antagonist) | 8.6 µM | – | –
CCOCCn1cc(C2CCN(Cc3ccccc3OCC(=O)O)CC2)c2ccccc21 | 0.196 µM (antagonist) | > 10 µM | > 3 mg/kg | –
CCOCCn1cc(C2CCN(CCOc3ccccc3C(=O)O)CC2)c2cccc(Br)c21 | 0.08 µM (antagonist) | 10 µM | > 3 mg/kg | –

Reference: ChEMBL document CHEMBL1149258, “Synthesis and structure-activity relationships of novel histamine H1 antagonists: indolylpiperidinyl benzoic acid derivatives” (J Med Chem, 2004)
